# Data as given in paper PMC2223369 (The Journal of General Physiology, 1999).
# Tests used:
# [1] = system: alpha subunit of type IIA sodium channels; assay: Use-dependent block, conditioning pulse protocol; type: cell-based, rat; conditions: for use-dependent block, conditioning pulse protocol (in words): Fig. 5 and 6; for use-dependent block at 200 mV: wild-type channels, conditioning pulses to 200 mV
# [2] = system: alpha subunit of type IIA sodium channels; assay: Fast peptide block of LqTx-modified sodium channels, whole-cell patch clamp; type: cell-based, rat; conditions: 100 nM LqTx; for k b(0 mV), blocking rate / k u(0 mV), unblocking rate: 1 mM peptide, SEM; for k b(0 mV), blocking rate: calculated from τ and Fss by Eq. 2, mean ± SEM; for k u(0 mV), unblocking rate: calculated from τ and Fss by Eq. 3, mean ± SEM; for fraction of extrapolated peak sodium current unblocked at steady state / fast block of LqTx-modified sodium channels (in words): 1 mM peptide intracellular, 0 mV
# Procedure, shortened: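 CHO cells stably expressing the channel alpha subunit, recorded 24 h after subculture; whole-cell patch clamp at 22–25°C. Pipette carries 1 mM test peptide, and recording starts about 20 min after break-in. LqTx-modified currents are elicited by steps from −80 mV to 0 mV. Decay is fit to a single exponential, with Fss = B/(A+B). kb and ku come from τ and Fss.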
# sodium channels = conditions: ref Eaholtz et al., cited from earlier work
# [3] = system: alpha subunit of type IIA sodium channels; assay: Recovery from fast block, two-pulse voltage protocol; type: cell-based, rat; conditions: for time constant of recovery from fast block at −80 mV: interpulse −80 mV, mean ± SEM, n = 5
# Procedure, shortened: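 CHO cells stably expressing the channel alpha subunit, under whole-cell clamp at 22–25°C with 1 mM test peptide in the pipette; channels LqTx-modified. Two 0-mV test pulses give the ratio I2/I1. The protocol is repeated 20× with the interpulse interval increased by Δt each time. Interpulse voltage is −80, −100, −120 or −140 mV. Recovery versus interval is fit to a single exponential for the time constant.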
# [4] = 1 mM peptide, channels not modified by LqTx
molecule,measurement,setting,value
"NC(=O)[C@@H](N)Cc1ccccc1 [F-NH2, phenylalanine-amide]","use-dependent block, conditioning pulse protocol (in words)",[1]; [4],not effective in use-dependent block
Ac-KIFMTK-NH2,"k b(0 mV), blocking rate",[2],2881 ± 263 s⁻¹
same,"k u(0 mV), unblocking rate",[2],731 ± 8 s⁻¹
same,"use-dependent block, conditioning pulse protocol (in words)",[1]; [4],poor use-dependent blocker
DIFMK-NH2,"use-dependent block, conditioning pulse protocol (in words)",[1]; [4],much less effective than ac-KIFMK-NH2
FM-NH2,"use-dependent block, conditioning pulse protocol (in words)",[1]; [4],not effective in use-dependent block
KIFM-NH2,fraction of extrapolated peak sodium current unblocked at steady state,[2],42%
same,"k b(0 mV), blocking rate",[2],1751 ± 163 s⁻¹
same,"k u(0 mV), unblocking rate",[2],1283 ± 149 s⁻¹
same,"use-dependent block, conditioning pulse protocol (in words)",[1]; [4],substantial use-dependent block
KIFMT-NH2,fast block of LqTx-modified sodium channels (in words),[2],rapidly blocked LqTx-modified sodium currents
same,"k u(0 mV), unblocking rate",[2],386 ± 81 s⁻¹
same,"use-dependent block, conditioning pulse protocol (in words)",[1]; [4],much less effective than ac-KIFMK-NH2
ac-DIFMT-NH2,fast block of LqTx-modified sodium channels (in words),[2],did not produce significant fast block
same,"use-dependent block, conditioning pulse protocol (in words)",[1]; [4],no effect at all
ac-KAFAK-NH2,fast block of sodium channels (in words),sodium channels; 1994,did not produce fast block
same,"use-dependent block, conditioning pulse protocol (in words)",[1]; [4],less effective
same,use-dependent block at 200 mV,[1]; 1 mM peptide,> 60%
ac-KIFMK-NH2,time constant of recovery from fast block at −80 mV,"[3]; 1 mM peptide, LqTx-modified channels",0.9 ms
same,time constant of recovery from fast block at −80 mV,"[3]; 1 mM peptide, LqTx-modified channels, SEM",0.9 ± 0.3 ms
same,time constant of recovery from fast block at −100 mV,"[3]; 1 mM peptide, LqTx-modified channels, interpulse −100 mV, n = 6",0.6 ± 0.1 ms
same,time constant of recovery from fast block at −120 mV,"[3]; 1 mM peptide, LqTx-modified channels, interpulse −120 mV, n = 6",0.4 ± 0.1 ms
same,time constant of recovery from fast block at −140 mV,"[3]; 1 mM peptide, LqTx-modified channels, interpulse −140 mV, n = 4",0.3 ± 0.1 ms
same,time at which recovery from fast block was half complete,[3]; −80 mV,0.9 ms
same,fraction of extrapolated peak sodium current unblocked at steady state,[2],21%
same,"k u(0 mV), unblocking rate",[2],587 ± 40 s⁻¹
same,δ value of fast block,"sodium channels; voltage dependence of fast block, 1998",0.3
same,"fractional current (I12/I1) after 10 conditioning pulses to 200 mV, LqTx-modified channels","[1]; 1 mM peptide, 100 nM LqTx, n = 6, mean ± SEM, SEM",0.03 ± 0.02
same,use-dependent block in the absence or presence of LqTx,"[1]; 1.0 mM peptide, 200-mV conditioning pulses",> 95%
same,conditioning voltage of half-maximal use-dependent block,"[1]; 1 mM peptide, channels not modified by LqTx, Fig. 5 A",+125 mV
same,use-dependent block with conditioning pulses more positive than 150 mV,"[1]; 1.5 mM peptide, three cells, unmodified channels",~100%
same,δ of use-dependent block,[1]; mean zδ divided by two (two positive charges),0.5
same,time for half-maximal recovery from use-dependent block,[1]; −80 mV,more than 90 s
ac-KIQMK-NH2,fast block of sodium channels (in words),sodium channels; 1994,did not produce fast block
same,use-dependent block (in words),sodium channels; 1994,ineffective in use-dependent block
same,"use-dependent block, conditioning pulse protocol (in words)",[1]; [4],did not produce significant block
ac-RIFMR-NH2,fast block of LqTx-modified sodium channels (in words),[2],rapidly blocked LqTx-modified sodium currents
same,"k u(0 mV), unblocking rate",[2],222 ± 33 s⁻¹
same,"use-dependent block, conditioning pulse protocol (in words)",[1]; [4],significantly more potent than ac-KIFMK-NH2
cyclic KIFMK (head to tail),fast block of LqTx-modified sodium channels (in words),[2],did not exhibit significant fast block
same,"use-dependent block, conditioning pulse protocol (in words)",[1]; [4],nearly as potent in use-dependent block as ac-KIFMK-NH2
same,use-dependent block at 200 mV,[1]; 1 mM peptide,~100%
